Positions count from the first letter of the chain named. Read-outs that look alike come from different tables or passages of the source.
Key:
[1] = molecular target: native olfactory CNG channels; settings: cited from earlier work
[2] = molecular target: T1, wild-type bovine olfactory CNG channel (α3 subunit) (Bos taurus, UniProt Q03041); assay: Blockage of macroscopic current by internal Ca2+, inside-out patches; format: biochemical; settings: read-out: K i for internal Ca2+ blockage, +80 mV, 1 mM cGMP, average
T1 sequence (Q03041 1-663): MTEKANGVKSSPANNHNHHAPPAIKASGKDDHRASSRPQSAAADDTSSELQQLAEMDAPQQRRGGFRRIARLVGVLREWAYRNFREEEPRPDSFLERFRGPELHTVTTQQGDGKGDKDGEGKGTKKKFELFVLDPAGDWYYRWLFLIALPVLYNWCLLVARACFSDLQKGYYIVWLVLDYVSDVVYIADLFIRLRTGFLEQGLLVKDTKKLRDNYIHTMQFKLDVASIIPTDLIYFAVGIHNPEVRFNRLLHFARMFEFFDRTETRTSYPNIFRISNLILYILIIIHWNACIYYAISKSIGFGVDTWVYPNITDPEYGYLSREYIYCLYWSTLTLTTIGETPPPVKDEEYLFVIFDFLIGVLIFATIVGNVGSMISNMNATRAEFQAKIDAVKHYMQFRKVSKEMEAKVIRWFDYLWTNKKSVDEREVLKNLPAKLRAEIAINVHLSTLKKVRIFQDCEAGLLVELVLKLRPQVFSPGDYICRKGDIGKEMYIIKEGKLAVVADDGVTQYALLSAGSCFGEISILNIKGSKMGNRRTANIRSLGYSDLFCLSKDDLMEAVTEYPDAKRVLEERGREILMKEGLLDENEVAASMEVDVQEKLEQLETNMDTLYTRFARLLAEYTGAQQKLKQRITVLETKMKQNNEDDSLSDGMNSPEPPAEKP

[3] = molecular target: T2, E340Q mutant bovine olfactory CNG channel (Bos taurus, UniProt Q03041, E340Q); assay: Estimate from current variance versus mean amplitude of macroscopic currents; format: biochemical; settings: estimated from variance/mean at various cGMP concentrations
T2 sequence (Q03041 1-663 E340Q): T1 sequence (Q03041 1-663) with E340Q
Procedure, shortened: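 Single-channel amplitude not directly measurable. Assuming a single open state, current amplitude and maximal open probability were estimated from the relation between current variance and mean amplitude of macroscopic currents recorded at various cGMP concentrations, in patches from mRNA-injected Xenopus oocytes.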

[4] = molecular target: T3, E340D mutant bovine olfactory CNG channel (Bos taurus, UniProt Q03041, E340D); format: biochemical; settings: cGMP
T3 sequence (Q03041 1-663 E340D): T1 sequence (Q03041 1-663) with E340D

[5] = molecular target: T2, E340Q mutant bovine olfactory CNG channel; format: biochemical

| Ki [2] | maximal open probability [3] | P max (+80 mV) [4] | P max (−80 mV) [4] | L, equilibrium gating constant ([4]; allosteric model fit, mean ± SD) | n(−80 mV), Hill coefficient ([5]; cGMP) | I(−80 mV)/I(+80 mV) ([5]; cGMP-gated current) | EC50 ([5]; read-out: K 1/2, cGMP, +80 mV) | EC50 ([5]; read-out: K 1/2, cGMP, −80 mV) | EC50 ([5]; read-out: K 1/2,cG, −80 mV, single patch, Fig. 1 fit) | n cG ([5]; −80 mV, single patch, Fig. 1 fit) | Structure (SMILES) | Ki ([1]; read-out: K i for external Ca2+ blockage, frog, +80 mV, ref Dzeja et al. 1999) | Ki ([1]; read-out: K i for external Ca2+ blockage, frog, −70 mV, ref Dzeja et al. 1999) |
| --- | --- | --- | --- | --- | --- | --- | --- | --- | --- | --- | --- | --- | --- |
| 1000 ± 700 µM |  |  |  |  |  |  |  |  |  |  | [Ca+2] [Ca^2+] | ~2000 µM | 265 µM |
|  | 0.9 | 0.985 ± 0.007 | 0.987 ± 0.007 | 66 ± 15 | 2.7 ± 0.5 | 0.19 ± 0.06 | 4 ± 1.2 µM | 5.6 ± 1.7 µM | 4.8 µM | 2.4 | Nc1nc2c(ncn2[C@@H]2O[C@@H]3COP(=O)(O)O[C@H]3[C@H]2O)c(=O)[nH]1 [cGMP] |  |  |

— PMC2233693 (The Journal of General Physiology, 2000)
